{"source": "paper PMC3515842", "about": "(Journal of medicinal chemistry, 2012)", "key": {"APE1 [1]": {"biological_target": "T1, APE1 (Homo sapiens, UniProt P27695)", "T1 sequence (P27695 whole entry)": "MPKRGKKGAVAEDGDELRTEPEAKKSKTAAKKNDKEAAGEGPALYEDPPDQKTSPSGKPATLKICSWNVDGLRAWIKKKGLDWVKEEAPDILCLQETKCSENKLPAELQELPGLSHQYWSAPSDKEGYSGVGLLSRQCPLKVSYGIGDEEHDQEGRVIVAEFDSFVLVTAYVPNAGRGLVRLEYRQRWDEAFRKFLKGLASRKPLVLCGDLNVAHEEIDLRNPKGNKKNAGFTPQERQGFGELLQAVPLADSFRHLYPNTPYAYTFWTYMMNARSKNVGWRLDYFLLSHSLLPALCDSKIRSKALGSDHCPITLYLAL", "assay": "fluorescence-based qHTS assay of APE1 endonuclease activity", "assay_type": "biochemical", "settings": "for less activity than the corresponding amide analog (4): relative to 4"}, "[2]": {"biological_target": "total AP site incision activity of HeLa whole cell extract (APE1) (Homo sapiens, UniProt P27695)", "sequence (P27695 whole entry)": "as above", "assay": "HeLa whole cell extract incision assay", "assay_type": "biochemical", "settings": "for inhibition at 100 µM: read-out: inhibition of the incision activity of HeLa extracts"}, "CYP3A4": {"biological_target": "CYP3A4 (Homo sapiens, UniProt P08684)", "sequence (P08684 whole entry, species assumed)": "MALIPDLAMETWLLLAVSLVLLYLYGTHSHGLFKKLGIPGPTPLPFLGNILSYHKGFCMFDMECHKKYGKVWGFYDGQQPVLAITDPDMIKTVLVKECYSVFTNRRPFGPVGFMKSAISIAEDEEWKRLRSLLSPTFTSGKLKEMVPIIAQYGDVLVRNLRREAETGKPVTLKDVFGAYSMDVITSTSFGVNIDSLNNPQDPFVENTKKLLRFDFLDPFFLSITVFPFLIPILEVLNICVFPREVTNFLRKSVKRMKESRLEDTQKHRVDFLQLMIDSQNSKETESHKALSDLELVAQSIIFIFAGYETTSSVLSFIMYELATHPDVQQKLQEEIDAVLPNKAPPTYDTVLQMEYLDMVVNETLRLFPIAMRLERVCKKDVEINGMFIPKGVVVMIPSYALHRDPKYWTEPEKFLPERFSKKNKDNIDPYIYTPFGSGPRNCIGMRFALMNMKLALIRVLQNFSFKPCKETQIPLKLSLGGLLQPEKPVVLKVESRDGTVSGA", "assay": "CYP3A4 inhibition", "assay_type": "in vitro ADME"}, "Caco-2 permeability": {"assay": "Caco-2 permeability", "assay_type": "in vitro ADME", "settings": "human, Caco-2, pH 7.4"}, "HeLa cells": {"tested_on": "HeLa cells", "assay": "MMS and TMZ potentiation / HeLa cell viability assay", "assay_type": "cell-based, human", "settings": "for IC50: Homo sapiens, read-out: 50% reduction in cell viability as a single agent; for IC50 / concentration of optimal synergy with MMS and TMZ: 24 h; for potentiation of cytotoxic effects of MMS and TMZ / concentration of optimal synergy with MMS and TMZ: MMS 0.4 mM or TMZ 1 mM", "procedure,_shortened": "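HeLa cells in DMEM with 10% FBS, seeded at 6K/well and left overnight to attach. Medium was then replaced with fresh medium holding serial dilutions of test compound (5–30 µM), with or without MMS (0.4 mM) or TMZ (1 mM), for 24 h. Viability was read by CellTiter Glo luminescence after 30 min at room temperature, as percent of DMSO control, normalized to 100% per alkylating agent without compound.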"}, "[3]": {"assay": "in vivo PK analysis, IP administration", "settings": "IP 30 mg/kg, CD1 mice, 24 hour observation"}, "APE1-DNA complex": {"biological_target": "APE1-DNA complex (Homo sapiens, UniProt P27695)", "sequence (P27695 whole entry, one chain of several)": "as the sequence (P27695 whole entry) above", "assay": "electrophoretic mobility shift assay", "assay_type": "binding", "settings": "protein pre-treated with 30 µM inhibitor", "procedure,_shortened": "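Recombinant wild-type APE1 (10 ng, ~28 nM) was preincubated 10 min on ice with test compound (1, 3, 10, 30, 100 µM) or 1% DMSO. 32P AP-DNA (100 fmol, 10 nM) was added for 5 min on ice. Complex and free DNA were separated on native 8% PAGE (2 h, 120 V); percent DNA bound was read by phosphorimager.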"}, "APE1 [4]": {"biological_target": "T1, APE1", "assay": "enzyme kinetic studies of APE1 incision", "assay_type": "biochemical", "settings": "for KM increase: 5, 10 or 20 µM inhibitor; for mode of inhibition: Lineweaver-Burk analysis; for kcat decrease: only at the high inhibitor concentration"}}}
{"smiles": "CC(=O)Nc1sc2c(c1-c1ncco1)CCNC2", "note": "[Compound 19]", "values": [{"measurement": "activity against APE1 in the qHTS assay, in words", "setting": "APE1 [1]", "result": "greatly diminished activity"}]}
{"smiles": "Cc1nnc(-c2sc3c(c2-c2nc4ccccc4s2)CCNC3)o1", "note": "[Compound 43]", "values": [{"measurement": "activity against APE1 in the qHTS assay, in words", "setting": "APE1 [1]", "result": "completely inactive"}]}
{"smiles": "CC(=O)Nc1sc2c(c1-c1nc3ccccc3s1)CCN(C(C)C)CC2", "note": "[Compound 55]", "values": [{"measurement": "inhibition at 100 µM", "setting": "[2]", "result": "~100", "unit": "%"}]}
{"smiles": "CC(=O)Nc1sc2c(c1-c1nc3ccccc3s1)CCNC2", "note": "[Compound 4]", "values": [{"measurement": "inhibition at 100 µM", "setting": "[2]", "result": "~100", "unit": "%"}]}
{"smiles": "CC(=O)Nc1sc2c(c1-c1nc3ccccc3o1)CCN(C(C)C)C2", "note": "[Compound 23]", "values": [{"measurement": "loss in activity", "setting": "APE1 [1]; relative to lead compound 3", "result": 10, "unit": "fold"}]}
{"smiles": "CC(=O)Nc1sc2c(c1-c1nc3ccccc3s1)CCSC2", "note": "[Compound 48]", "values": [{"measurement": "activity against APE1 in the qHTS assay, in words", "setting": "APE1 [1]", "result": "still active against APE1, albeit only at the highest concentration"}]}
{"smiles": "Cc1nnc(Nc2sc3c(c2-c2nc4ccccc4s2)CCNC3)o1", "note": "[Compound 45]", "values": [{"measurement": "activity against APE1 in the qHTS assay, in words", "setting": "APE1 [1]", "result": "modest activity"}, {"measurement": "less activity than the corresponding amide analog (4)", "setting": "APE1 [1]", "result": "approximately 8 fold"}]}
{"smiles": "COC(=O)c1sc2c(c1-c1nc3ccccc3s1)CCNC2", "note": "[Compound 41]", "values": [{"measurement": "activity against APE1 in the qHTS assay, in words", "setting": "APE1 [1]", "result": "complete loss of activity"}]}
{"smiles": "CC(=O)Nc1sc2c(c1-c1nc3ccccc3s1)CCN(C(C)C)C2", "note": "[Compound 3, N-(3-(benzo[d]thiazol-2-yl)-6-isopropyl-4,5,6,7-tetrahydrothieno[2,3-c]pyridin-2-yl)acetamide]", "values": [{"measurement": "CYP3A4 (inh. @ 10 µM)", "setting": "CYP3A4", "result": 53, "unit": "%"}, {"measurement": "inhibition at 100 µM", "setting": "[2]", "result": "~100", "unit": "%"}, {"measurement": "Papp", "setting": "Caco-2 permeability", "result": 500, "unit": "×10⁻⁶ cm/s"}, {"measurement": "IC50", "setting": "HeLa cells", "result": "~15", "unit": "µM"}, {"measurement": "potentiation of cytotoxic effects of MMS and TMZ", "setting": "HeLa cells", "result": "greatly potentiated"}, {"measurement": "concentration of optimal synergy with MMS and TMZ", "setting": "HeLa cells", "result": "5 to 10", "unit": "µM"}, {"measurement": "tolerability", "setting": "[3]", "result": "well tolerated by the animals, with no adverse effects noted"}, {"measurement": "APE1-DNA binary complex", "setting": "APE1-DNA complex", "result": "essentially absent"}, {"measurement": "KM increase", "setting": "APE1 [4]", "result": "≤ 4", "unit": "fold"}, {"measurement": "mode of inhibition", "setting": "APE1 [4]", "result": "competitive inhibitors"}, {"measurement": "kcat decrease", "setting": "APE1 [4]", "result": "less than 6 fold"}]}
{"smiles": "CC(=O)Nc1sc2c(c1-c1nc(-c3ccccc3)cs1)CCN(C(C)C)C2", "note": "[Compound 24]", "values": [{"measurement": "activity against APE1 in the qHTS assay, in words", "setting": "APE1 [1]", "result": "activity comparable to the lead compound"}]}
{"smiles": "CC(=O)Nc1sc2c(c1-c1cc3ccccc3s1)CCNC2", "note": "[Compound 15]", "values": [{"measurement": "activity against APE1 in the qHTS assay, in words", "setting": "APE1 [1]", "result": "greatly diminished activity"}]}
{"smiles": "CC(=O)Nc1sc2c(c1-c1ccco1)CCNC2", "note": "[Compound 13]", "values": [{"measurement": "activity against APE1 in the qHTS assay, in words", "setting": "APE1 [1]", "result": "greatly diminished activity"}]}
{"smiles": "CC(=O)Nc1sc2c(c1-c1nc3ccccc3s1)CCN(C(=O)OC(C)(C)C)C2", "note": "[Compound 5]", "values": [{"measurement": "activity against APE1 in the qHTS assay, in words", "setting": "APE1 [1]", "result": "significant loss of activity"}]}
{"smiles": "Cc1noc(Nc2sc3c(c2-c2nc4ccccc4s2)CCNC3)n1", "note": "[Compound 46]", "values": [{"measurement": "activity against APE1 in the qHTS assay, in words", "setting": "APE1 [1]", "result": "modest activity"}, {"measurement": "less activity than the corresponding amide analog (4)", "setting": "APE1 [1]", "result": "approximately 8 fold"}]}
{"smiles": "CC(=O)Nc1sc2c(c1-c1nc3ccccc3s1)CCN(C(C)=O)C2", "note": "[Compound 8]", "values": [{"measurement": "activity against APE1 in the qHTS assay, in words", "setting": "APE1 [1]", "result": "significant loss of activity"}]}
{"smiles": "CC(=O)Nc1sc2c(c1-c1nc3ccccc3s1)CCOC2", "note": "[Compound 47]", "values": [{"measurement": "activity against APE1 in the qHTS assay, in words", "setting": "APE1 [1]", "result": "still active against APE1, albeit only at the highest concentration"}]}
{"smiles": "CC(=O)Nc1sc2c(c1-c1nc3ccccc3s1)CNCC2", "note": "[Compound 53]", "values": [{"measurement": "activity against APE1 in the qHTS assay, in words", "setting": "APE1 [1]", "result": "only modest efficacy"}]}
{"smiles": "CC(=O)Nc1sc2c(c1-c1cc3ccccc3o1)CCNC2", "note": "[Compound 17]", "values": [{"measurement": "activity against APE1 in the qHTS assay, in words", "setting": "APE1 [1]", "result": "greatly diminished activity"}]}
{"smiles": "O=C(O)c1sc2c(c1-c1nc3ccccc3s1)CCNC2", "note": "[Compound 42]", "values": [{"measurement": "activity against APE1 in the qHTS assay, in words", "setting": "APE1 [1]", "result": "complete loss of activity"}]}
{"smiles": "CC(=O)Nc1sc2c(c1-c1cccs1)CCNC2", "note": "[Compound 14]", "values": [{"measurement": "activity against APE1 in the qHTS assay, in words", "setting": "APE1 [1]", "result": "greatly diminished activity"}]}
{"smiles": "CC(C)(C)C(=O)Nc1sc2c(c1-c1nc3ccccc3s1)CCNC2", "note": "[Compound 26]", "values": [{"measurement": "activity against APE1 in the qHTS assay, in words", "setting": "APE1 [1]", "result": "inactive"}]}
{"smiles": "Cc1noc(-c2sc3c(c2-c2nc4ccccc4s2)CCNC3)n1", "note": "[Compound 44]", "values": [{"measurement": "activity against APE1 in the qHTS assay, in words", "setting": "APE1 [1]", "result": "completely inactive"}]}
{"smiles": "CC(=O)Nc1sc2cnccc2c1-c1nc2ccccc2s1", "note": "[Compound 50]", "values": [{"measurement": "activity against APE1 in the qHTS assay, in words", "setting": "APE1 [1]", "result": "completely inactive"}]}
{"smiles": "O=C(CCc1ccccc1)Nc1sc2c(c1-c1nc3ccccc3s1)CCNC2", "note": "[Compound 30]", "values": [{"measurement": "activity against APE1 in the qHTS assay, in words", "setting": "APE1 [1]", "result": "inactive"}]}
{"smiles": "CC(=O)Nc1sc2c(c1-c1nccs1)CCNC2", "note": "[Compound 20]", "values": [{"measurement": "activity against APE1 in the qHTS assay, in words", "setting": "APE1 [1]", "result": "greatly diminished activity"}]}
{"smiles": "CC(=O)Nc1sc2c(c1-c1nc3ccccc3s1)CNC2", "note": "[Compound 52, N-(3-(benzo[d]thiazol-2-yl)-5,6-dihydro-4H-thieno[2,3-c]pyrrol-2-yl)acetamide]", "values": [{"measurement": "IC50", "setting": "APE1 [1]", "result": 3.1, "unit": "µM"}, {"measurement": "inhibition of HeLa whole cell extract AP site incision", "setting": "[2]; 10 µM inhibitor", "result": "almost complete inhibition"}, {"measurement": "inhibition at 100 µM", "setting": "[2]", "result": "~100", "unit": "%"}, {"measurement": "Papp", "setting": "Caco-2 permeability", "result": 680, "unit": "×10⁻⁶ cm/s"}, {"measurement": "IC50", "setting": "HeLa cells", "result": "~30", "unit": "µM"}, {"measurement": "potentiation of cytotoxic effects of MMS and TMZ", "setting": "HeLa cells", "result": "greatly potentiated"}, {"measurement": "concentration of optimal synergy with MMS and TMZ", "setting": "HeLa cells", "result": "10 to 15", "unit": "µM"}, {"measurement": "tolerability", "setting": "[3]", "result": "well tolerated by the animals, with no adverse effects noted"}, {"measurement": "APE1-DNA binary complex", "setting": "APE1-DNA complex", "result": "essentially absent"}, {"measurement": "KM increase", "setting": "APE1 [4]", "result": "up to 10 fold"}, {"measurement": "mode of inhibition", "setting": "APE1 [4]", "result": "competitive inhibitors"}, {"measurement": "kcat decrease", "setting": "APE1 [4]", "result": "less than 6 fold"}]}
